We go through 34 compounds from ChEMBL document CHEMBL1128705, “[[[(Thienylcarbonyl)alkyl]oxy]phenyl]- and [[[(pyrrylcarbonyl)alkyl]oxy]phenyl]oxazoline derivatives with potent and selective antihuman rhinovirus activity” (J Med Chem, 1995).

Converted amounts (≈) assume the structure as drawn.

For experiment [1], the system named is Human rhinovirus sp. Description: In vitro concentration required to achieve 50% protection of HeLa cells from HRV-14 induced cytopathic effect. The class given is functional, organism-based. An outline of the steps:
(§1)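 HeLa-Ohio cells (20 000/well) are seeded in D-MEM with 2% FCS, 30 mM MgCl2 and 15 µg/mL DEAE-dextran, then grown overnight at 37 °C, 5% CO2, to a subconfluent monolayer. Compound dilutions (from 200× DMSO stocks) are added with HRV at 200–2000 PFU/monolayer, dosed to give full CPE in 72 h. Plates are held at 33 °C and viability is read by MTT. EC50 is the concentration giving 50% protection.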
In general terms: Cytopathic effects are the visible damage that an infection or toxin causes in cultured cells.

Experiment [2] relates to HeLa. Description: In vitro concentration required to achieve 50% protection of HeLa cells from HRV-2 induced cytopathic effect. Type of experiment: functional, cell-based. To be noted: Homo sapiens. An outline of the steps: as §1
Experiment [3] has as its system HeLa. In words: In vitro concentration required to reduce the viability of mock-infected HeLa cells by 50%. To be noted: Homo sapiens. Type of experiment: functional. An outline of the steps: (§2)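 Cytotoxicity run alongside the antiviral assay on mock-infected HeLa-Ohio cells. Compounds are taken from 200× DMSO stocks and serially diluted in maintenance medium. Cells are incubated 72 h at 37 °C and viability is read by MTT. CC50 is the concentration that reduces viability by 50%.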

Experiment [4] has as its system Human rhinovirus sp. Description: In vitro concentration which inhibits 80% of serotypes tested. The class given is functional. An outline of the steps: (§3)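 CPE-inhibition MTT assay in HeLa-Ohio cells (30 mM MgCl2, 15 µg/mL DEAE-dextran, 2% FCS), infected at 200–2000 PFU/monolayer and incubated at 33 °C. MIC80 is the concentration inhibiting 80% of the serotypes tested.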

For experiment [5], the system named is HeLa. In words: Compound concentration required to reduce the viability of mock-infected HeLa cells by 50%, was reported. The class given is functional. To be noted: Homo sapiens. In a few lines: as §2
Experiment [6] concerns Human rhinovirus sp. Description: Compound concentration which inhibits 80% of serotypes tested, was reported. Type of experiment: functional. In a few lines: as §3
In experiment [7] the test system is HeLa. In words: In vitro concentration required to reduce the viability of mock-infected HeLa cells by 50%, was reported. The class given is functional. Conditions: Homo sapiens. In a few lines:
as §2

As a reminder, the EC50 is the concentration at which the effect is half-maximal. A low value points to higher potency in that assay. In general, CC50 refers to the concentration giving 50% cytotoxicity. Regarding `CCOC(=O)c1ccc(OCCCCC(=O)c2ccc(C)o2)cc1`, the EC50 in the experiment on Human rhinovirus sp. [1] amounted to 2.42 µM; in the experiment on HeLa [2] it was 0.91 µM. Further, in the experiment on HeLa [3], the 50% cytotoxic concentration (CC50) is 65 µM.
Regarding `CCOC(=O)c1ccc(OCCCCC(=O)c2ccc(Cl)s2)cc1`, the EC50 worked out at 0.54 µM in the experiment on Human rhinovirus sp. [1] and 0.08 µM in the experiment with HeLa [2]. This compound displayed an MIC80 against Human rhinovirus sp. [4] of 2.18 µM (≈ 0.8 µg/mL). In the experiment on HeLa [3], this compound returned a CC50 of 273 µM.
Turning to `Cn1cc(C(=O)CCCCOc2ccc(C(=O)O)cc2)cc1C=O`, the EC50 in the experiment with Human rhinovirus sp. [1] and with HeLa [2] was more than 30.9 µM each time. In addition, in the experiment with HeLa [5], the CC50 is more than 303 µM. In addition, in the experiment on Human rhinovirus sp. [6], the MIC80 is more than 30.9 µM.
`O=C(CCCCOc1ccc(C2=NCCO2)cc1)c1ccc[nH]1`: the EC50 was determined as 8.01 µM in the experiment with Human rhinovirus sp. [1] and 3.2 µM in the experiment with HeLa [2]. This compound returned an MIC80 in the experiment on Human rhinovirus sp. [4] of more than 32 µM. For the same compound, in the experiment on HeLa [3], the CC50 was more than 320 µM.
For `Clc1ccc(CCCCCOc2ccc(C3=NCCO3)cc2)s1` the same measures were 2.85 µM, 2.57 µM, 21.4 µM (≈ 7.5 µg/mL) and 71 µM.
For `O=C(CCCCOc1ccc(C2=NCCO2)cc1)c1ccc(Cl)s1` the same measures were 0.13 µM, 0.81 µM, more than 27.1 µM and more than 271 µM.
Regarding `c1ccn(CCCCCOc2ccc(C3=NCCO3)cc2)c1`, the EC50 in the experiment on Human rhinovirus sp. [1] is more than 31.9 µM; in the experiment on HeLa [2], 1.43 µM. Moreover, the MIC80 against Human rhinovirus sp. [4] is 15.9 µM (≈ 4.75 µg/mL). Further, in the experiment on HeLa [3], the midpoint of cytotoxicity, the CC50, lay at 159 µM.
With `Cc1csc(C(=O)CCCCOc2ccc(C(=O)O)cc2)c1`, the EC50 with Human rhinovirus sp. [1] and in the experiment on HeLa [2] was more than 31.4 µM each time. Besides, in the experiment with Human rhinovirus sp. [4], the MIC80 was more than 31.4 µM. The compound further gave a CC50 in the experiment with HeLa [3] of more than 314 µM.
With `CCOC(=O)c1ccc(OCCCCC(=O)c2cc(C)[nH]c2C)cc1`, the EC50 stood at 18.9 µM with Human rhinovirus sp. [1] and 1.17 µM with HeLa [2]. In addition, the MIC80 against Human rhinovirus sp. [4] is more than 29 µM. Further, the midpoint of cytotoxicity in the experiment with HeLa [3], the CC50, lay at 204 µM.
Take `Cc1ccc(C(=O)CCCCOc2ccc(C(=O)O)cc2)s1`: the EC50 in the experiment with Human rhinovirus sp. [1] and in the experiment with HeLa [2] was more than 31.4 µM in each case. In the experiment with Human rhinovirus sp. [4], the MIC80 was more than 31.4 µM. The CC50 in the experiment with HeLa [3] is more than 314 µM.
As for `Cc1ccc(C(=O)CCCCOc2ccc(C3=NCCO3)cc2)s1`, the EC50 in the experiment on Human rhinovirus sp. [1] was 0.14 µM; in the experiment with HeLa [2], 1.31 µM. Also, the MIC80 in the experiment on Human rhinovirus sp. [4] came out at 9.04 µM (≈ 3.1 µg/mL). The same compound displayed a CC50 in the experiment with HeLa [3] of 146 µM.
With `CCOC(=O)c1ccc(OCCCC(=O)c2ccc(C)s2)cc1`, the EC50 in the experiment with Human rhinovirus sp. [1] was more than 30.1 µM; in the experiment with HeLa [2], 10.6 µM. This compound also yielded an MIC80 in the experiment with Human rhinovirus sp. [4] of more than 30.1 µM. For the same compound, in the experiment with HeLa [3], the CC50 was more than 301 µM.
Consider `Cc1ccc(CCCCCOc2ccc(C3=NCCO3)cc2)s1`, for which the EC50 in the experiment with Human rhinovirus sp. [1] came out at 11.5 µM; in the experiment on HeLa [2], 2.58 µM. Moreover, the MIC80 against Human rhinovirus sp. [4] is more than 30.4 µM. In the experiment with HeLa [3], this compound displayed a CC50 of more than 303 µM.
On to `Cc1cc(C(=O)CCCCOc2ccc(C3=NCCO3)cc2)c(C)n1C`, for which the EC50 is 11.3 µM with Human rhinovirus sp. [1] and more than 28.2 µM with HeLa [2]. In addition, the MIC80 in the experiment on Human rhinovirus sp. [4] was more than 28.2 µM. The same compound had a CC50 with HeLa [3] of 141 µM.
Turning to `Cc1ccsc1C(=O)CCCCOc1ccc(C(=O)O)cc1`, the EC50 in the experiment with Human rhinovirus sp. [1] and in the experiment on HeLa [2] was more than 31.4 µM each time. The compound also showed an MIC80 with Human rhinovirus sp. [4] of more than 31.4 µM. The CC50 in the experiment with HeLa [3] was more than 314 µM.
Consider `Cc1ccc(C(=O)CCCOc2ccc(C3=NCCO3)cc2)s1`, for which the results for the EC50 in the experiment on Human rhinovirus sp. [1] and in the experiment on HeLa [2] were 22.7 µM and 15.2 µM, respectively. The same compound registered an MIC80 against Human rhinovirus sp. [4] of more than 30.3 µM.
For the compound `Cc1ccc(C(=O)CCCCOc2ccc(C(=O)NCCO)cc2)o1`, the EC50 in the experiment on Human rhinovirus sp. [1] and in the experiment on HeLa [2] was more than 30.6 µM each time. The compound further had an MIC80 against Human rhinovirus sp. [4] of more than 30.6 µM. Further, the CC50 in the experiment with HeLa [3] is more than 305 µM.
On to `Cc1csc(C(=O)CCCCOc2ccc(C3=NCCO3)cc2)c1`, for which the values for the EC50 with Human rhinovirus sp. [1] and in the experiment on HeLa [2] were 0.87 µM and 2.91 µM, respectively. In the experiment on Human rhinovirus sp. [4], this compound had an MIC80 of 14.6 µM (≈ 5.01 µg/mL). This compound also had a CC50 in the experiment on HeLa [3] of 73 µM.
For `CCOC(=O)c1ccc(OCCCCC(=O)c2cc(C)cs2)cc1`, the EC50 with Human rhinovirus sp. [1] came out at 5.78 µM; in the experiment with HeLa [2] it was 2.89 µM. The compound further came in with a CC50 in the experiment on HeLa [3] of more than 289 µM.
As for `Cc1cc(C(=O)CCCCOc2ccc(C3=NCCO3)cc2)c(C)[nH]1`, the EC50 with Human rhinovirus sp. [1] and in the experiment on HeLa [2] was more than 29.4 µM throughout. The compound further had an MIC80 in the experiment on Human rhinovirus sp. [4] of more than 29.4 µM. The CC50 in the experiment on HeLa [3] came to 205 µM.
As to `CCOC(=O)c1ccc(OCCCCCc2ccc(C)s2)cc1`, the values for the EC50 in the experiment on Human rhinovirus sp. [1] and in the experiment with HeLa [2] were 7.16 µM and 1.59 µM, respectively. In the experiment on Human rhinovirus sp. [4], the MIC80 was 14.3 µM (≈ 4.76 µg/mL). Moreover, in the experiment with HeLa [3], the midpoint of cytotoxicity, the CC50, lay at 301 µM.
The like results for `CCOC(=O)c1ccc(OCCCCC(=O)c2cc[nH]c2)cc1` were, in that order, 13.3 µM, 11 µM, 19.5 µM (≈ 6.14 µg/mL) and more than 317 µM.
For `CCOC(=O)c1ccc(OCCCCCc2ccc(Cl)s2)cc1` the same measures were 9.15 µM, 1.84 µM, 18.3 µM (≈ 6.45 µg/mL) and more than 284 µM.
For `CCOC(=O)c1ccc(OCCCCC(=O)c2cc(C)n(C)c2C)cc1` the same measures were 16.8 µM, 2.28 µM, more than 28 µM and 56 µM.
As to `CCOC(=O)c1ccc(OCCCCC(=O)c2ccc(C)s2)cc1`, the EC50 in the experiment with Human rhinovirus sp. [1] was determined as 0.29 µM; in the experiment with HeLa [2] it was 0.06 µM. For the same compound, the MIC80 with Human rhinovirus sp. [4] came to 2.31 µM (≈ 0.8 µg/mL). In the experiment with HeLa [3], the CC50 was more than 289 µM.
The like results for `c1cc(C2=NCCO2)ccc1OCCCCCN1CCCC1` were, in that order, more than 33.1 µM, more than 33.1 µM, more than 33.1 µM and 165 µM.
As for `Cn1cccc1C(=O)CCCCOc1ccc(C2=NCCO2)cc1`, the EC50 was 3.68 µM in the experiment on Human rhinovirus sp. [1] and more than 30.7 µM in the experiment on HeLa [2]. This compound showed a CC50 in the experiment on HeLa [7] of more than 306 µM. This compound also yielded an MIC80 against Human rhinovirus sp. [4] of more than 30.7 µM.
As to `O=C(O)c1ccc(OCCCCC(=O)c2ccc(Cl)s2)cc1`, the EC50 in the experiment with Human rhinovirus sp. [1] and with HeLa [2] was more than 29.5 µM in each case. Further, the MIC80 against Human rhinovirus sp. [4] is more than 29.5 µM. Further, the CC50 in the experiment with HeLa [3] was more than 295 µM.
Regarding `CCOC(=O)c1ccc(OCCCCC(=O)c2cc(C=O)n(C)c2)cc1`, the EC50 stood at 1.96 µM in the experiment on Human rhinovirus sp. [1] and 0.67 µM in the experiment on HeLa [2]. In the experiment with HeLa [5], this compound showed a CC50 of 56 µM. In the experiment with Human rhinovirus sp. [6], the MIC80 stood at 8.4 µM (≈ 3 µg/mL).
On to `Cc1ccsc1C(=O)CCCCOc1ccc(C2=NCCO2)cc1`, for which the 50% effective concentration (EC50) was 1.46 µM in the experiment on Human rhinovirus sp. [1] and 29.2 µM in the experiment with HeLa [2]. The MIC80 against Human rhinovirus sp. [4] is more than 29.1 µM. This compound yielded a CC50 in the experiment on HeLa [3] of 291 µM.
The like results for `O=C(CCCCOc1ccc(C2=NCCO2)cc1)c1cc[nH]c1` were, in that order, more than 32 µM, more than 32 µM, more than 32 µM and more than 320 µM.
The like results for `CCOC(=O)c1ccc(OCCCCC(=O)c2sccc2C)cc1` were, in that order, more than 28.9 µM, 6.94 µM, 20.8 µM (≈ 7.21 µg/mL) and 202 µM.
As to `Cn1cc(C(=O)CCCCOc2ccc(C3=NCCO3)cc2)cc1C=O`, the EC50 in the experiment on Human rhinovirus sp. [1] and in the experiment with HeLa [2] was more than 28.2 µM throughout. Besides, the CC50 with HeLa [5] was more than 282 µM. For the same compound, the MIC80 with Human rhinovirus sp. [6] was more than 28.2 µM.
Take `Cc1cc(CCCCCCCOc2ccc(C3=NCCO3)cc2)on1` [DISOXARIL]: the values for the EC50 with Human rhinovirus sp. [1] and in the experiment with HeLa [2] were 1.76 µM and 2.35 µM, respectively. In the experiment on HeLa [5], it took 37 µM to reach half-maximal cytotoxicity (CC50). In addition, the MIC80 in the experiment on Human rhinovirus sp. [6] was found to be 3.51 µM (≈ 1.2 µg/mL).
